Laboratory results: ChEMBL document CHEMBL1142576, “New bioactive clerodane diterpenoids from the bark of Casearia grewiifolia” (J Nat Prod, 2005)
Values after ≈ are worked out from the molar mass of the structure shown.

What was measured:
Plasmodium falciparum = experiment: Antimalarial activity against Plasmodium falciparum K1 by [3H]hypoxanthine uptake; format: functional, organism-based
Summary of the method: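 P. falciparum K1 (multidrug-resistant strain) kept in culture after Trager and Jensen; in vitro microculture radioisotope assay per Desjardins. Parasite growth read as [3H]-hypoxanthine uptake; IC50 = concentration giving 50% reduction in growth. Artemisinin as positive control.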

[1] = system: Mycobacterium tuberculosis; experiment: Antimycobacterial activity against Mycobacterium tuberculosis H37Ra by Alamar blue assay; format: functional
Summary of the method: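 Microplate Alamar Blue Assay (MABA) against strain H37Ra, with isoniazid and kanamycin sulfate as positive-control drugs.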

KB = experiment: Cytotoxicity against human KB cells; format: functional, cell-based
Summary of the method: (§1)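 Human cancer cell lines: epidermoid carcinoma KB, breast cancer BC1 and small cell lung cancer NCI-H187. Colorimetric cytotoxicity method of Skehan and co-workers, with ellipticine as reference.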

[2] = Cytotoxicity against human BC1 cells; format: functional, cell-based; summary of the method: as §1
NCI-H187 = experiment: Cytotoxicity against human NCI-H187 cells; format: functional, cell-based; summary of the method: as §1

| SMILES | IC50 (Plasmodium falciparum) [µg/mL] | MIC [1] [µg/mL] | IC50 (KB) [µg/mL] | IC50 [2] [µg/mL] | IC50 (NCI-H187) [µg/mL] |
| --- | --- | --- | --- | --- | --- |
| C=CC(=C)CC[C@]1(C)[C@H]2C[C@H](OC(=O)C(C)CC)C=C3[C@H](OC(C)=O)O[C@H](OC(C)=O)[C@@]32[C@H](OC)C[C@@H]1C (relative stereo) | 3.2 (≈ 6.01 µM) | 12.5 (≈ 23.5 µM) | 7.6 (≈ 14.3 µM) | 4 (≈ 7.51 µM) | 0.8 (≈ 1.5 µM) |
| C=CC(=C)CC[C@]1(C)[C@H]2C[C@H](OC(=O)C(C)CC)C=C3[C@H](OC(C)=O)O[C@H](OC(C)=O)[C@@]32[C@H](O)C[C@@H]1C (relative stereo) | 3.1 (≈ 5.98 µM) | 12.5 (≈ 24.1 µM) | 2.8 (≈ 5.4 µM) | 2.5 (≈ 4.82 µM) | 5.3 (≈ 10.2 µM) |
| C=CC(=C)CC[C@]1(C)[C@H]2C[C@H](OC(=O)CC(C)C)C=C3[C@H](OC(C)=O)O[C@H](OC(C)=O)[C@@]32[C@H](OC)C[C@@H]1C (relative stereo) [CASEARGREWIIN A] | 2.9 (≈ 5.44 µM) | 12.5 (≈ 23.5 µM) | 8.7 (≈ 16.3 µM) | 4.6 (≈ 8.64 µM) | 0.9 (≈ 1.69 µM) |
| C=C/C(C)=C\C[C@]1(C)[C@H](C)[C@@H](OC(=O)/C=C/c2ccc(O)cc2)[C@H](O)[C@@]23C(=C[C@H](OC(=O)CCC)C[C@@H]12)[C@@H](OC(C)=O)O[C@H]3OC(C)=O (relative stereo) [CASEARGREWIIN B] | 2.4 (≈ 3.6 µM) | 12.5 (≈ 18.7 µM) | 2.3 (≈ 3.45 µM) | 1.9 (≈ 2.85 µM) | 1.5 (≈ 2.25 µM) |
| C=C/C(C)=C\C[C@]1(C)[C@H](C)[C@@H](OC(C)=O)[C@H](O)[C@@]23C(=C[C@H](OC(=O)CC(C)C)C[C@@H]12)[C@@H](OC(C)=O)O[C@H]3OC(C)=O (relative stereo) [CASEARGREWIIN C] | 3 (≈ 5.2 µM) | 25 (≈ 43.4 µM) | 1.9 (≈ 3.29 µM) | 2 (≈ 3.47 µM) | 0.3 (≈ 0.52 µM) |
| C[C@@H]1CC[C@H]2[C@@H](C)C(=O)O[C@@H]3O[C@@]4(C)CC[C@@H]1[C@]32OO4 [ARTEMISININ] | 0.001 (≈ 0.00354 µM) |  |  |  |  |
| C=C/C(C)=C\C[C@]1(C)[C@H](C)CC[C@@]23C(=C[C@H](O)C[C@@H]12)[C@@H](OC(C)=O)O[C@H]3OC(C)=O [CASEARGREWIIN D] | 3.3 (≈ 7.88 µM) | 12.5 (≈ 29.9 µM) | 1.3 (≈ 3.11 µM) | 0.1 (≈ 0.239 µM) | 1.5 (≈ 3.58 µM) |
| Cc1c2ccncc2c(C)c2c1[nH]c1ccccc12 [ELLIPTECINE] |  |  |  | 0.26 (≈ 1.06 µM) |  |
| NNC(=O)c1ccncc1 [ISONIAZID] |  | 0.05 (≈ 0.365 µM) |  |  |  |
| NC[C@H]1O[C@H](O[C@H]2[C@H](O)[C@@H](O[C@H]3O[C@H](CO)[C@@H](O)[C@H](N)[C@H]3O)[C@H](N)C[C@@H]2N)[C@H](O)[C@@H](O)[C@@H]1O.O=S(=O)(O)O [KANAMYCIN SULFATE] |  | 2.5 |  |  |  |
